# KCNK3 block = human KCNK3 channel inhibition, primary screen; 340,000 tested, 0.84% active; CHO-KCNK3 thallium flux, FluxOR fluorescence; stronger effect = lower value; B-score at 10 µM;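 active means B-score under library mean minus 4 SD, starting fluorescence ratio at most library mean plus 5 SD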;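 further: more negative B-score means stronger inhibition of thallium flux through KCNK3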
# KCNQ1 block = blocks the human KCNQ1 potassium channel. P51787. CHO-K1 KCNQ1, FluxOR thallium flux fluorescence; stronger effect = higher value. B-score at 10 µM. 310,000 tested, 1.3% active;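 active means compounds whose thallium flux B-score, printed positive for inhibition, exceeds three library SD while starting fluorescence stays within three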;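 further: channel opened by potassium depolarization with thallium stimulus after 20 min compound exposure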
# hERG protect = hERG (human) protection from proarrhythmic block | Q12809 | CHO-hERG, FluxOR thallium flux, dofetilide IC70 present | activation (rescue from dofetilide block), less the hit threshold, % at 10 µM | 310,000 tested, 0.51% active | AID 1511;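 active means activation above the mean of controls blocked by dofetilide plus 5 SD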;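 further: thallium influx through hERG after potassium depolarization seen as dye fluorescence rise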
# KCNQ1 pot = potentiates or activates the human KCNQ1 potassium channel | B-score at 10 µM | 310,000 tested, 0.35% active | CHO-K1 KCNQ1, thallium flux FluxOR fluorescence; stronger effect = higher value | AID 2648;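 active means fluorescence ratio B-score, a plate-corrected score, at least three library SD, with initial intensity B-score within 5 SD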
#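 Test system: CHO-K1 cells stably expressing KCNQ1 / Medium: assay buffer / Also added: depolarizing K+/Tl+ stimulus, K2SO4 and Tl2SO4 each 12.5 mM in 5x stock / Incubation: 90 min dye loading and 20 min compound exposure, both at room temperature / Signal: thallium influx via FluxOR fluorescence, kinetic imaging / Evaluation: B score of baseline-normalized fluorescence ratio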
# KCNK9 inh = human KCNK9 channel inhibition; B-score at 10 µM; 310,000 tested, 1.2% active; Q9NPC2; HEK293 KCNK9, FluxOR thallium flux fluorescence; stronger effect = lower value;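 active means ratio B-score over 3 SD below the library mean, with starting fluorescence within 5 SD of its mean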;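 further: negative B-score means less thallium flux so channel inhibition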
# Target sequence (Q9NPC2 whole entry, looked up): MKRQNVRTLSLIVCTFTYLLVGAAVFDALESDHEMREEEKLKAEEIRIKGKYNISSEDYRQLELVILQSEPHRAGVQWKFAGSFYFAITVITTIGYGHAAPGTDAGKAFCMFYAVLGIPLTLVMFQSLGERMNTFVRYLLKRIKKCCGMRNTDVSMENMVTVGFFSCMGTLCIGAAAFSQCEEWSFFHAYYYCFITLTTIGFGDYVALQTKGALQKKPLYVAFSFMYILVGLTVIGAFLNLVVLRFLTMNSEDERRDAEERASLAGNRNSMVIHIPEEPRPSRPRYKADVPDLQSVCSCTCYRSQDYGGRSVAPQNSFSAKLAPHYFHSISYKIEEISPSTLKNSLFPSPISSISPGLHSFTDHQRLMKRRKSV
# Kir21 block = blocks the mouse Kir2.1 inward-rectifier potassium channel; P35561; HEK293-Kir2.1, FluxOR thallium flux fluorescence; stronger effect = lower value; B-score at 10 µM; 310,000 tested, 0.85% active;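 active means fluorescence ratio B-score at or below minus 3 SD of library scores, with starting-brightness B-score within 2 SD, cut at about -4.2 in these data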;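 further: channel flux triggered by added potassium and thallium sulfate stimulus; B-score of peak minus minimum fluorescence over baseline after thallium stimulus; more negative B-score means stronger Kir2.1 block with less thallium influx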
# Starred values were filed as active, the others as inactive; i = inactive; · = no result given. Hits are enriched below; roughly 3.7% of the tested compounds scored in any of these assays.
SMILES,KCNK3 block,KCNQ1 block,hERG protect,KCNQ1 pot,KCNK9 inh,Kir21 block
O=C(NC(=S)Nc1ccc(C(F)(F)F)cc1)c1csnn1,i,i,56*,141*,i,0.2
O=C(Nc1ccccc1)C(Cl)C(=O)c1ccccc1 (stereo not drawn),i,i,-14,i,i,-8.3*
C/C(=N\Oc1cccc(F)n1)c1ccc(Cl)cc1Cl,i,6*,-8,i,i,0.34
Cc1ccc(C(C(=O)NC2CCCC2)N(C(=O)c2csnn2)C2CCCC2)o1 (stereo not drawn),i,i,-15,i,i,-0.23
O=C1NN(c2ccc(Cl)c(Cl)c2)C(=O)/C1=C/c1cccc(OC(=O)c2cccs2)c1,·,i,-16,12*,i,-4.4*
Cc1ccc(S(=O)(=O)c2c(C)nn(C(C)(C)C)c2OC(=O)C2CCCC2)cc1,-8.8*,i,-3,i,-8*,-0.69
CCOC(O)[C@H]1N[C@@H](c2ccc(Cl)cc2)[C@@H]([N+](=O)[O-])[C@@H]1c1ccccc1 (stereo partly drawn),i,i,-4,i,-7.1*,-1.5
COc1ccc(-c2nn(-c3ccccc3)cc2C(=O)Nc2ccc(C(=O)O)cc2)cc1,i,i,-1,i,i,-0.6
COc1ccc(-c2noc(CCC(=O)NCC3CCCO3)n2)cc1 (stereo not drawn),i,i,-3,i,i,0.97
COc1cc(/C=N/Nc2nc(Nc3ccc(C)cc3)nc(-n3nc(C)cc3C)n2)cc(OC)c1OC,i,i,-13,i,i,-0.61
O=C1C(Cl)=C(Nc2ccccc2O)C(=O)N1CCc1ccccc1,i,i,-10,i,i,-0.28
COc1cc(OC)cc(C(=O)NNC(=O)C(=O)Nc2cc(OC)c(Cl)cc2OC)c1,i,i,51*,32*,i,-1.2
CCn1c(CSc2nnc(-c3ccoc3C)n2C)nc2cc(S(=O)(=O)N(C)C)ccc21,i,i,32*,i,i,0.11
Cc1ccccc1C(=O)c1cccn1CC(=O)NCC(C)c1ccccc1 (stereo not drawn),i,i,-8,i,i,-6.4*
CN(CC(=O)NCCc1ccccc1)CC(=O)Nc1cccc(F)c1,i,·,·,·,·,·
COc1cc(NS(=O)(=O)c2ccc(NC(C)=O)cc2)nc(OC)n1,i,i,-12,i,i,0.44
Cc1ccc(-n2nc3c(N4CCC(C(=O)NCc5ccccc5C)CC4)nnc(C)c3c2C)cc1,i,7*,-9,i,i,-1.5
Cc1cccc(NC(=O)CN2C(=O)S/C(=C\c3ccc(-c4cccc(C(=O)O)c4C)o3)C2=O)c1,i,i,21*,i,i,-0.5
Cc1ccc2[nH]c(=O)c(CN(Cc3ccccc3)C(=S)NCCCN(C)C)cc2c1,i,i,-18,i,i,-4.7*
COc1ccc(NC(=O)CN(C)CCOc2ccc(Cl)cc2)cc1OC,i,i,-4,i,i,-1.3
CC1(C(=O)CSc2ncn[nH]2)CCC(=O)O1 (stereo not drawn),·,i,5.0*,i,i,-1.6
Cc1ccc(S(=O)(=O)N(Cc2n[nH]c(=S)n2-c2ccccc2)c2cccc(Cl)c2)cc1,i,6*,-19,i,i,0.01
COc1cc(C(=O)c2nccc3cc(OC)c(OC)cc23)c([N+](=O)[O-])cc1OC,i,i,5.9*,i,i,1.7
CSc1ncccc1C(=O)OC(C)C(=O)Nc1cccc(S(=O)(=O)N2CCOCC2)c1 (stereo not drawn),i,·,·,·,·,·
Cc1ccc2c(c1C)NC(=O)C21N2CCCC2C(C(=O)c2ccc3ccccc3c2)C12C(=O)Nc1ccccc12 (stereo not drawn),i,·,·,·,·,·
SMILES,KCNK3 block,KCNQ1 block,hERG protect,KCNQ1 pot,KCNK9 inh,Kir21 block
O=C(C[C@@H]1C/C=C\C[C@H](Cc2ccc(F)cc2)C(=O)OC[C@H]2CCCN2C1=O)NCCO,i,·,·,·,·,·
O=C(O)c1ccc(N=Nc2c(O)ccc3ncccc23)cc1,i,i,0,i,i,0.03
CCOC(=O)c1ccc(N2C(=O)c3n[nH]c(C)c3C2c2ccc(O)cc2)cc1 (stereo not drawn),i,i,-6,i,-7.1*,0.42
COc1ccc(NC(=O)CN(C)C(=O)CSc2ccc(Br)cc2)cc1,i,·,·,·,·,·
Cc1ccccc1OCC(=O)N=Nc1c(O)n(C)c2ccccc12,i,i,0,8*,i,-1.6
O=C(NC(=S)NNC(=O)c1ccco1)c1ccc(Br)cc1,i,6*,-9,i,i,-0.08
Cc1cc(NC(=O)c2cccnc2)ccc1Br,i,i,-8,i,i,-0.38
COc1ccc(OC)c(COC(=O)c2cccc(S(=O)(=O)N3CCCCC3)c2)c1,-8.8*,·,·,·,·,·
COc1ccc(C2(C)C(C#N)C(=O)NC(=O)C2C#N)cc1 (stereo not drawn),i,·,·,·,·,·
CC(C(=O)N1CCc2ccccc21)n1cnc2c1c(=O)n(C)c(=O)n2C (stereo not drawn),i,·,·,·,·,·
COc1ccc(OC)c(NC(=O)C(=O)NNC(=O)C23CC4CC(CC(C4)C2)C3)c1,i,i,65*,10*,i,0.01
CCCCCCCCNC(=O)/C(C#N)=C/c1ccccc1[N+](=O)[O-],i,7*,-12,i,i,-3.2
CCOc1ccc(NC(=O)CCC(=O)c2ccc(Br)cc2)cc1,i,i,-4,i,i,0.88
O=C(Cc1cccc(NC(=O)C2CCCN(C(=O)C3CCCCC3)C2)c1)Nc1cccc(C(=O)N2CCOCC2)c1 (stereo not drawn),i,·,·,·,·,·
CCCn1c(=N)n(CC(O)c2ccco2)c2ccccc21 (stereo not drawn),i,i,1,i,i,-0.17
Cc1cc(NC(=O)CCOc2ccc(F)cc2)no1,i,i,0,i,i,1.4
O=C1CCC(=O)c2ccc3c4c(ccc1c24)CC3,i,·,·,·,·,·
Cc1ccc(N=Cc2cc(Cl)cc(Cl)c2O)nc1,i,i,5.3*,17*,i,0.14
COc1cccc(-c2nc(NC(C)C)c3ccccc3n2)c1O,i,i,-13,i,i,2.1
O=C(O)c1cc2ccc3cccc4ccc(c1)c2c34,i,i,-4,i,i,0.57

# Bioassay records (PubChem)
